Only some compounds are listed: those with a hit (about 1.7% of all), similar ones and a draw of the others.
DNMT1 block = DNMT1 (human) enzyme inhibition. P26358. inhibition (reported as % activation of signal), % at 10 µM. actives 0.83% (n = 360,000). DNMT1 molecular beacon, Hinp1I cleavage, fluorescence. AID 588458; in the data active = inhibition above about 50%
LMPTP inh = LMPTP (human) inhibition; inhibition, % at 20 µM; P24666; actives 0.22% (n = 360,000); AID 651560; recombinant LMPTP-A, OMFP fluorogenic substrate, fluorescence intensity;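 active = compounds that cut the enzyme signal by at least half of the control window in the single-dose screen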;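 note: plate controls were DMSO wells with enzyme plus substrate for no effect and substrate without enzyme for full effect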
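Buffer or medium: Bis-Tris pH 6.0, DTT, detergent; Assay system: LMPTP-A enzyme; Quantity: 0.625 nM enzyme; Detection: endpoint fluorescence intensity; Times: 50 min dark incubation at room temperature; Controls: substrate-only low control, DMSO enzyme-plus-substrate high control; Doses: single 20 µM dose; Read-out: percent inhibition versus substrate-only and uninhibited controls; Reagent: 400 µM OMFP.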
SUMO1-SIM PPI = alters human SUMO1 binding to SIM partners. actives 0.33% (n = 360,000). AID 602429. inhibition, % at 20 µM. SUMO1 binding to a labelled peptide, TR-FRET, 1 h. P63165; in the data active = inhibition above about 37%
STEP block = blocks human striatal-enriched tyrosine phosphatase. P54829. recombinant STEP, OMFP fluorogenic substrate, fluorescence. inhibition, % at 20 µM. actives 0.25% (n = 360,000). AID 588621;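 active = inhibition at 20 µM, scaled per plate between control wells, above about 37%, limit read from the data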;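 note: 0% = DMSO with enzyme and substrate and 100% = substrate only without enzyme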
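Also added – OMFP at 25 µM · Test system – STEP tyrosine phosphatase · Technique – FITC-channel fluorescence of OMFP product · Schedule – 20 min at room temperature, dark · Evaluation – control-normalized % inhibition with plate pattern correction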
Scp-1 inhibitor = Scp-1 (human) phosphatase inhibition | AID 493091 | actives 0.88% (n = 340,000) | inhibition, % at 20 µM | Recombinant Scp1, phosphopeptide, malachite green phosphate absorbance;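 active = inhibition above about 50% at 20 µM, limit read from the data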;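 note: plate controls were DMSO wells with enzyme for no effect and wells lacking enzyme for full effect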
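Incubation: 45 min enzyme reaction at room temperature / System: truncated SCP-1 phosphatase (76-261aa) / Reagent: Phospho 17-mer peptide substrate / Buffer or medium: Acidic Tris acetate buffer with magnesium and detergent / Signal: absorbance at 630 nm / Doses: one concentration, 20 µM, with 1.0% DMSO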
Beacon interf DR = shows spectral interference in the DNMT1 beacon assay. shares compounds with DNMT1 block. molecular beacon fluorescence, spectral interference counter-screen. IC50, µM. 200 tested, under 10 active; call rule not given here
DNMT1 inh conf = confirmation of human DNMT1 inhibitors. inhibition, % at 10 µM. DNMT1 molecular beacon HinP1I cleavage, fluorescence. shares compounds with DNMT1 block. actives 8% (n = 2,300);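 active = average inhibition of at least 30% in the single-concentration confirmation test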
DNMT1 interf = counter-screen for DNMT1 inhibitors: spectral interference | shares compounds with DNMT1 block | DNMT1 molecular beacon spectral interference counterscreen, fluorescence 485/520 | activation (fluorescence interference), % at 10 µM | actives 1% (n = 2,300) | AID 602387;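 active = activation of at least 30% at 10 µM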;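 note: DNMT1 catalytic domain with a HinP1I cleavage step and a FAM/dabcyl DNA beacon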
An asterisk follows results filed as active; nt = no result given.

SMILES	DNMT1 block	LMPTP inh	SUMO1-SIM PPI	STEP block	Scp-1 inhibitor	DNMT1 inh conf	DNMT1 interf	others
O=C(O)c1ccc2c3c(cccc13)C(=O)N(c1ccccc1)C2=O	63*	5	-3	12	42	2	-2
CC(=O)NN1C(=O)/C(=C\c2ccc(Br)o2)SC1=S	81*	2	25	17	6	2	2
NS(=O)(=O)c1ccc(N/N=C/c2ccccc2C(=O)O)c([N+](=O)[O-])c1	2	2	-29	-2	-2	nt	nt
Cc1ccc(NCc2ccccc2OCc2ccccc2F)cc1	-5	4	-4	-1	2	nt	nt
O=C(NCCCn1ccnc1)c1ccc(Br)s1	0	-2	-1	-2	-6	nt	nt
O=c1nc2c(O)cccn2c2c1c(=O)[nH]c1ccccc12	105*	65*	31	57*	55*	6	4
Cc1ccc(Cl)cc1NC(=O)C1CCCCC1C(=O)O (stereo unspecified)	50*	0	-3	0	-3	2	5
Cc1ccccc1-c1cccc([C@@H]2C[C@H]3[C@H](CON3C)CN2C(=O)CCc2ccccc2)c1	78*	1	9	-1	4	2	8
N#CCCN(C(=O)COC(=O)c1ccc(S(=O)(=O)N2CCCC2)cc1)c1cccc(Cl)c1	-2	1	3	2	-9	nt	nt
c1cc2ccc3ccc(-n4cnnn4)c4ccc(c1)c2c34	60*	13	-3	1	27	5	4
O=C(Nc1sc2c(c1C(=O)O)CCCC2)C(=O)N1CCOCC1	-3	-1	-3	7	-3	nt	nt
O=C(CNC(=O)Cc1ccccc1)NCC(=O)N1CCCCC1	0	-2	2	0	-8	nt	nt
CC(=NNC(=O)COc1cccc(C)c1)c1cccnc1	80*	-1	-1	-2	-6	1	1
CCN(CC)CCC(=O)Nc1cccc2c1C(=O)c1ccccc1C2=O	73*	1	-36	3	-4	53*	1	Beacon interf DR=>99
COc1ccc2[nH]c(C)c(CCN3C(=O)C4C5C=CC(C5)C4C3=O)c2c1 (stereo unspecified)	82*	0	0	-2	-16	0	1
O=C(Nc1cccc(Cl)c1N1CCOCC1)c1cccs1	3	1	8	1	-5	nt	nt
COc1ccc2[nH]c(C)c(-c3csc(N)n3)c2c1	82*	-1	6	2	-1	2	9
CCNc1ccc(Br)cc(C(=O)/C=C/c2ccc3c(c2)OCO3)c1=O	89*	54*	22	4	6	1	1
CC(Oc1ccc(Cl)cc1Cl)C(=O)NNC(=O)C(=O)N1CCCCC1 (stereo unspecified)	14	0	-19	4	-5	nt	nt
CCc1ccccc1NC(=O)CSc1ccsc1[N+](=O)[O-]	53*	7	-15	3	48	5	2
COc1cc2c(C#N)c(N3CCCCC3)nc(N)c2c(N)n1	65*	9	52*	6	1	8	9
CCc1nnc2n1N=C(c1ccc(-c3cc(Cl)ccc3Cl)o1)CS2	66*	6	-5	4	5	4	0
Cc1nc(Cl)sc1C(=O)Nc1ccc(F)cc1	-2	-1	1	-1	-10	nt	nt
Cc1ccc(C(=O)NC(=S)NNC(=O)c2ccccc2O)cc1	-2	0	-2	2	-9	nt	nt
Nc1c(C(=O)OCC2CCCO2)c2nc3ccccc3nc2n1-c1ccc2c(c1)OCCO2 (stereo unspecified)	nt	nt	nt	nt	1	nt	nt
SMILES	DNMT1 block	LMPTP inh	SUMO1-SIM PPI	STEP block	Scp-1 inhibitor	DNMT1 inh conf	DNMT1 interf	others
Cc1cnc(C(=O)OCC(=O)N2CCC(C)CC2)cn1	2	-1	4	-3	10	nt	nt
COc1ccc(NC(=S)N2CCC(C(=O)c3ccc(C)cc3)CC2)cc1	81*	1	5	3	-2	2	3
CN(c1ccccc1)c1ccc(/C=C(/CCC(=O)O)c2nc3ccccc3s2)cc1[N+](=O)[O-]	85*	1	39*	4	-12	27	-3	Beacon interf DR=>99
Cc1ccc(Nc2nc(=O)c3cc([N+](=O)[O-])ccc3s2)cc1	59*	14	-20	4	29	1	-4
CC(=O)[C@@]1(O)CC[C@H]2[C@@H]3C[C@H](C)C4=CC(=O)C=C[C@]4(C)[C@@]3(F)[C@@H](O)C[C@@]21C	80*	-2	-3	0	-6	4	5
Cc1ccc(C)c(S(=O)(=O)N2CCN(C(=O)/C=C/c3ccco3)CC2)c1	76*	3	-1	-1	23	7	2
CC1=C(C)CC(C(=O)NC2CCCC2)C(C(=O)O)C1 (stereo unspecified)	1	-1	-3	-1	-5	nt	nt
CC(=O)Nc1cc(-c2nn(C)c(=O)c3ccccc23)ccc1N1CCOCC1	4	-1	-7	-4	-4	nt	nt
N#Cc1c(SCC(=O)Nc2ccc(Cl)cc2Cl)sc2c(O)cc(=O)[nH]c12	21	22	4	7	41	nt	nt
CCc1ccc(NC(=O)CCn2c(=O)c3cccn3c3ccccc32)cc1	-3	3	1	-1	-8	nt	nt
O=[N+]([O-])c1ccc(Cl)c(S(=O)(=O)Nc2ccc(-c3ccc(N4CCOCC4)nn3)cc2)c1	2	1	-28	-1	7	nt	nt
COc1c(O)cc2c(c1O)C1OC(CO)C(O)C(O)C1OC2=O (stereo unspecified)	-2	-1	-4	0	-11	nt	nt
COc1cc(/C=C2\SC(=O)N(Cc3ccc(Cl)cc3)C2=O)cc([N+](=O)[O-])c1O	89*	51*	105*	65*	59*	19	-11	Beacon interf DR=>99
O=C(CN1C(=O)COc2ccc(S(=O)(=O)N3CCOCC3)cc21)Nc1cccc(Cl)c1	2	0	1	2	0	nt	nt
Cc1sc2nc(SCC(=O)N(C)Cc3ccccc3)n(-c3ccccc3)c(=O)c2c1C	70*	5	-2	5	-11	-1	-5
CC(OC(=O)Nc1ccccc1)C(=O)OC1CCCCC1 (stereo unspecified)	12	0	-2	-3	10	nt	nt
Cc1ccc(SCC(=O)Nc2ccc(S(N)(=O)=O)cc2)cc1	0	-1	-2	-2	-6	nt	nt
CCNC(=S)Nc1ccccc1-c1ccccc1	-2	-1	2	-3	-5	nt	nt
CCOC(=O)C1CCN(C(=O)c2ccc(OCC(=O)Nc3ccc(OCC)cc3)c(OC)c2)CC1	0	-1	-1	-4	-2	nt	nt

Assay outcomes deposited in PubChem by Sanford-Burnham Center for Chemical Genomics.
